Measurements as given in ChEMBL document CHEMBL1122658, “Amnesia-reversal activity of a series of N-[(disubstituted-amino)alkyl] -2-oxo-1-pyrrolidineacetamides, including pramiracetam” (1984).

How the values were obtained:
Assay type in all cases: functional
Conditions in all cases: route intraperitoneal
Mus musculus [1] = assay: Ability to reverse electroconvulsive shock (ECS) induced amnesia in mice, after administering intraperitoneally, at a dose of 160 mg/kg
Summary of the method: (§1)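 Male CF-1 mice (20-25 g), five groups of 20, trained in one trial on step-through inhibitory avoidance (darkened chamber). ECS given 2 h after training. Test drug or vehicle placebo injected ip 2 h after ECS, 1 h before retention test. Entry into box within 60 s scored as amnesia. % reversal = (drug − base-line ECS+placebo)/(ceiling no-ECS+placebo − base-line) ×100.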

Mus musculus [2] = assay: Ability to reverse electroconvulsive shock (ECS) induced amnesia in mice, after administering intraperitoneally, at a dose of 80 mg/kg; summary of the method: as §1
Mus musculus [3] = assay: Ability to reverse electroconvulsive shock induced amnesia in mice, after administering intraperitoneally at a dose of 20 mg/kg; summary of the method: as §1
Mus musculus [4] = assay: Ability to reverse electroconvulsive shock (ECS) induced amnesia in mice, after administering intraperitoneally, at a dose of 0.63 mg/kg; summary of the method: as §1
Mus musculus [5] = assay: Ability to reverse electroconvulsive shock (ECS) induced amnesia in mice, after administering intraperitoneally, at a dose of 80.0 mg/kg; summary of the method: as §1
Mus musculus [6] = assay: Ability to reverse electroconvulsive shock induced amnesia in mice, after administering intraperitoneally at a dose of 5 mg/kg; summary of the method: as §1
Mus musculus [7] = assay: Ability to reverse electroconvulsive shock induced amnesia in mice, after administering intraperitoneally at a dose of 20.0 mg/kg; summary of the method: as §1
Mus musculus [8] = assay: Ability to reverse electroconvulsive shock induced amnesia in mice, after administering intraperitoneally at a dose of 2.5 mg/kg; summary of the method: as §1
Mus musculus [9] = assay: Ability to reverse electroconvulsive shock induced amnesia in mice, after administering intraperitoneally at a dose of 1.25 mg/kg; summary of the method: as §1
Mus musculus [10] = assay: Ability to reverse electroconvulsive shock (ECS) induced amnesia in mice, after administering intraperitoneally, at a dose of 5 mg/kg; summary of the method: as §1
Mus musculus [11] = assay: Ability to reverse electroconvulsive shock (ECS) induced amnesia in mice, after administering intraperitoneally, at a dose of 0.31 mg/kg; summary of the method: as §1

SMILES | Amnesia reversal (Mus musculus [1]) [%] | Amnesia reversal (Mus musculus [2]) [%] | Amnesia reversal (Mus musculus [3]) [%] | Amnesia reversal (Mus musculus [4]) [%] | Amnesia reversal (Mus musculus [5]) [%] | Amnesia reversal (Mus musculus [6]) [%] | Amnesia reversal (Mus musculus [7]) [%] | Amnesia reversal (Mus musculus [8]) [%] | Amnesia reversal (Mus musculus [9]) [%] | Amnesia reversal (Mus musculus [10]) [%] | Amnesia reversal (Mus musculus [11]) [%]
CC1CCCC(C)N1CCNC(=O)CN1C(=O)CCC1(C)C (stereo not given) | 80 | 44 | 22 | – | – | – | – | – | – | – | –
CC(C)N(CCNC(=O)CN1CCCC1=O)C(C)C [PRAMIRACETAM] | – | – | – | 0 | 18 | 96 | 82 | 60 | 30 | – | –
CC(CNC(=O)CN1CCCC1=O)N1CCCCC1 (stereo not given) | – | 0 | 0 | – | – | – | – | – | – | 0 | –
CC1CCCC(C)N1CCNC(=O)CN1CCCCC1=O (stereo not given) | – | – | – | – | 60 | 20 | 10 | – | – | – | –
NC(=O)CN1CC(c2ccccc2)CC1=O (stereo not given) | – | – | – | 0 | 0 | 15 | 0 | 0 | 0 | – | –
CC(C(=O)NCCN1C(C)CCCC1C)N1CCCC1=O (stereo not given) | – | 61 | 42 | – | – | – | – | – | – | 17 | –
C=C(C)[C@@H]1[C@H]2OC(=O)[C@@H]1[C@]1(O)C[C@H]3OC34C(=O)O[C@H]2[C@@]41C.CC(C)(O)[C@@H]1[C@H]2OC(=O)[C@@H]1[C@]1(O)C[C@H]3OC34C(=O)O[C@H]2[C@@]41C (stereo not given in full) [PICROTOXIN] | – | – | – | 5 | – | 5 | – | 5 | 5 | – | 5
CC(C)N(CCCNC(=O)CN1CCCC1=O)C(C)C | – | – | – | 0 | 30 | 30 | 20 | 0 | 9 | – | –
C1CCc2nnnn2CC1.O=C(O)c1cccnc1 | – | 9 | 0 | – | – | 0 | – | – | – | – | –
COC(=O)[C@H]1[C@@H](OC(=O)c2ccccc2)C[C@@H]2CC[C@H]1N2C [COCAINE] | – | – | – | 10 | – | 10 | – | 15 | 10 | – | 15
CCC1CCC(=O)N1CC(=O)NCCN1C(C)CCCC1C (stereo not given) | – | 27 | 40 | – | – | – | – | – | – | 27 | –
CCC1CCCC(CC)N1CCCNC(=O)CN1CCCC1=O (stereo not given) | – | – | – | – | 17 | – | 42 | 0 | 0 | 42 | –
CC1CCCC(C)N1CCNC(=O)CCN1CCCC1=O (stereo not given) | – | – | – | – | 17 | 33 | 42 | – | – | – | –
C[C@@H]1CCC[C@H](C)N1CCNC(=O)CN1CCCC1=O | – | – | – | 10 | 10 | 70 | 70 | 50 | 20 | – | –
CC(C)N(CCCNC(=O)CN1CC(c2ccccc2)CC1=O)C(C)C (stereo not given) | – | – | – | 9 | 27 | 82 | 55 | 45 | 0 | – | –
CN1CCC[C@H]1c1cccnc1 [NICOTINE] | – | – | – | 5 | – | 0 | – | 5 | 0 | – | 20
CC1CCCC(C)N1CCNC(=O)CN1CC(c2ccccc2)CC1=O (stereo not given) | – | 33 | 44 | 0 | – | – | – | 40 | 10 | 67 | –
NC(=O)CN1CCC(c2ccccc2)C1=O (stereo not given) | – | – | – | – | 33 | 8 | 17 | – | – | – | –
CC1CCCC(C)N1CCCNC(=O)CN1C(=O)CCC1(C)C (stereo not given) | 33 | – | 58 | – | 50 | – | – | – | – | 25 | –

SMILES | Amnesia reversal (Mus musculus [1]) [%] | Amnesia reversal (Mus musculus [2]) [%] | Amnesia reversal (Mus musculus [3]) [%] | Amnesia reversal (Mus musculus [4]) [%] | Amnesia reversal (Mus musculus [5]) [%] | Amnesia reversal (Mus musculus [6]) [%] | Amnesia reversal (Mus musculus [7]) [%] | Amnesia reversal (Mus musculus [8]) [%] | Amnesia reversal (Mus musculus [9]) [%] | Amnesia reversal (Mus musculus [10]) [%] | Amnesia reversal (Mus musculus [11]) [%]
CC1CCC(=O)N1CC(=O)NCCN1C(C)CCCC1C (stereo not given) | – | 0 | 36 | 33 | – | – | – | 67 | 58 | 55 | –
CC1CCCC(C)N1CCCNC(=O)CN1CC(c2ccccc2)CC1=O (stereo not given) | – | 50 | 0 | – | – | – | – | – | – | 0 | –
C[C@H](N)Cc1ccccc1 [DEXTROAMPHETAMINE] | – | – | – | 15 | – | – | – | – | 40 | – | 10
CC1CCC(=O)N1CC(=O)NCCCN1C(C)CCCC1C (stereo not given) | – | 10 | 30 | – | – | – | – | – | – | 0 | –
CCN(CC)CCNC(=O)CN1CC(c2ccccc2)CC1=O (stereo not given) | – | – | – | 0 | 8 | 42 | 0 | 27 | 0 | – | –
CC1CC(C)N(CCCNC(=O)CN2CCCC2=O)C(C)(C)C1 (stereo not given) | – | 45 | 18 | – | – | – | – | – | – | 9 | –
CC1CCC(=O)N1CC(=O)NCCN(C(C)C)C(C)C (stereo not given) | – | 56 | 0 | – | – | – | – | – | – | 0 | –
O=C(CN1CCCC1=O)NCCN1CCCCC1 | – | – | – | 18 | 0 | 45 | 0 | 45 | 64 | – | –
CC(C(=O)NCCCN1C(C)CCCC1C)N1CCCC1=O (stereo not given) | 30 | 23 | – | – | – | 8 | 50 | – | – | – | –
CC(C)N(CCCCNC(=O)CN1CCCC1=O)C(C)C | – | – | – | 0 | 15 | 31 | 31 | 8 | 8 | – | –
CC1CCC(=O)N1CC(=O)NCCCN(C(C)C)C(C)C (stereo not given) | 20 | 30 | 0 | – | – | – | – | – | – | 40 | –
C[C@H]1CCC[C@H](C)N1CCNC(=O)CN1CCCC1=O | – | – | – | – | 17 | – | 25 | 82 | 45 | 48 | –
CCN(CC)CCNC(=O)CN1CCCC1=O | – | 31 | 46 | – | – | – | – | – | – | 15 | –
CN(C)CCCNC(=O)CN1CCCC1=O | – | – | – | – | 46 | 31 | 46 | – | – | – | –
CC(C)N(C)CCNC(=O)CN1CCCC1=O | – | 0 | 0 | – | – | – | – | – | – | 21 | –
CC1CCCC(C)N1CCCNC(=O)CN1CCCC1=O (stereo not given) | 60 | – | – | – | 100 | 50 | 55 | 33 | 25 | – | –
CN(C)CCNC(=O)CN1CCCC1=O.Cl | – | – | – | – | – | – | – | – | – | 50 | –
CN(C)CCCN1c2ccccc2Sc2ccc(Cl)cc21 [CHLORPROMAZINE] | – | – | – | 20 | – | 0 | – | 0 | 10 | – | 15
CC(CNC(=O)CN1C(=O)CCC1C)N1CCCCC1 (stereo not given) | – | 45 | 36 | – | – | – | – | – | – | 18 | –
